Results as given in ChEMBL document CHEMBL3734687, “Mechanism of action of antiepileptic ceramide from Red Sea soft coral Sarcophyton auritum” (2015).
The source made the active and inactive calls. The rule behind the calls is not given here.

Legend:
Mus musculus [1] = assay: Anxiolytic activity in mouse assessed as increase in time spent in the open arm pretreated with 0.1 mg/kg, ip GABA-A blocker bicuculline followed by compound administration measured for 3 mins by elevated plus maze test; type: functional, organism-based
In short: (§1)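 Elevated plus maze in mice, 3 min screen. Read-out is percent of time spent in the open arms versus vehicle-treated mice. Diazepam reference at 1 mg/kg. Pretreatment with bicuculline (0.1 mg/kg, i.p.) or ondansetron (1 mg/kg, i.p.) preceded the test agent. n = 6/group. One-way ANOVA followed by Bonferroni, P<0.05.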

Mus musculus [2] = assay: Anxiolytic activity in mouse assessed as increase in time spent in the light area pretreated with 0.1 mg/kg, ip GABA-A blocker bicuculline followed by compound administration measured for 3 mins by dark-light transition test; type: functional, organism-based
In short: (§2)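 Dark-light transition box in mice, 3 min session. Cumulative time spent in the light area was recorded. Diazepam reference at 1 mg/kg i.p. Antagonist arms were pretreated with bicuculline (0.1 mg/kg, i.p.) or ondansetron (1 mg/kg, i.p.) before the test agent. n = 6. One-way ANOVA with Bonferroni comparisons, P<0.05.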

Mus musculus [3] = assay: Anxiolytic activity in mouse assessed as increase in time spent in the light area pretreated with 1 mg/kg, ip 5-HT3 receptor blocker ondansetron followed by compound administration measured for 3 mins by dark-light transition test; type: functional, organism-based; in short: as §2
Mus musculus [4] = species: Mus musculus; assay: Anticonvulsant activity in mouse assessed as time to death post pentylenetetrazole challenge measured for 20 mins; type: functional
In short: (§3)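 Mice given an acute pentylenetetrazole challenge (70 mg/kg, i.p.). Time to death recorded over a 20 min observation. Some groups were pretreated with bicuculline (0.1 mg/kg, i.p.) or ondansetron (1 mg/kg, i.p.) before the test agent. n = 6 per group. One-way ANOVA with Bonferroni post-test, P<0.05.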

Mus musculus [5] = species: Mus musculus; assay: Anxiolytic activity in mouse assessed as increase in time spent in the open arm measured for 3 mins by elevated plus maze test relative to vehicle treated control; type: functional, organism-based; in short: as §1
Mus musculus [6] = assay: Anticonvulsant activity in mouse model of PTZ-induced seizures assessed as prolongation of death time post pentylenetetrazole challenge pretreated with 0.1 mg/kg, ip GABA-A blocker bicuculline followed by compound administration measured for 20 mins; type: functional, organism-based; in short: as §3
Mus musculus [7] = assay: Anticonvulsant activity in mouse model of PTZ-induced seizures assessed as prolongation of death time post pentylenetetrazole challenge pretreated with 1 mg/kg, ip 5-HT3 receptor blocker ondansetron followed by compound administration measured for 20 mins; type: functional, organism-based; in short: as §3
Mus musculus [8] = species: Mus musculus; assay: Anxiolytic activity in mouse assessed as increase in time spent in the light area measured for 3 mins by dark-light transition test; type: functional, organism-based; in short: as §2
Mus musculus [9] = assay: Anxiolytic activity in mouse assessed as increase in time spent in the open arm pretreated with 1 mg/kg, ip 5-HT3 receptor blocker ondansetron followed by compound administration measured for 3 mins by elevated plus maze test; type: functional, organism-based; in short: as §1
Mus musculus [10] = assay: Anxiolytic activity in mouse assessed as increase in time spent in the open arm at 1 mg/kg measured for 3 mins by elevated plus maze test relative to vehicle treated control; type: functional, organism-based; in short: as §1
Mus musculus [11] = assay: Anxiolytic activity in mouse assessed as increase in time spent in the light area at 1 mg/kg, ip measured for 3 mins by dark-light transition test; type: functional, organism-based; in short: as §2

Row | SMILES | Activity (Mus musculus [1]) | Activity (Mus musculus [2]) | Activity (Mus musculus [3]) | Time (Mus musculus [4]) | Activity (Mus musculus [5]) | Activity (Mus musculus [6]) | Activity (Mus musculus [7]) | Activity (Mus musculus [8]) | Activity (Mus musculus [9]) | Activity (Mus musculus [10]) | Activity (Mus musculus [11])
1 | CCCCCCCCCCCCCC/C=C/C=C/[C@@H](O)[C@H](CO)NC(=O)CCCCCCCCCCCC | inactive | inactive | Active | 911 s | Active | inactive | Active | Active | Active |  | 
2 | CN1C(=O)CN=C(c2ccccc2)c2cc(Cl)ccc21 [DIAZEPAM] |  |  |  | 536 s |  |  |  |  |  | Active | Active
